Results collected from several papers.
Compare with care: the assays were run in different laboratories.
Target: Protein-tyrosine kinase 6 (PTK6, Homo sapiens, UniProt Q13882)

| SMILES | read-out | mode | technique | concentration | measurement | result |
| --- | --- | --- | --- | --- | --- | --- |
| O=C(Nc1cnn(-c2csc(C(=O)NC3COC3)c2)c1)Nc1c(F)cccc1Cl | enzyme activity | inhibitor |  | 5 µM | remaining activity | 85.7% |
| CC/C(=N\NC(=O)NCc1cccc(O)c1)c1ccc(O)c(C)c1O | enzyme activity | inhibitor |  | 0.1 µM | inhibition | -3% |
| CCCOc1ccc([C@@H]2[C@@H](C(=O)O)[C@H](c3ccc4c(c3)OCO4)CN2CC(=O)Nc2c(CC)cccc2CC)cc1 | cell-free assay |  | competition with immobilised ligand | 1 µM | remaining binding | 83% |
| CS(=O)(=O)CCNCc1ccc(-c2ccc3ncnc(Nc4ccc(OCc5cccc(F)c5)c(Cl)c4)c3c2)o1 | cell-free assay |  |  | 0.5 µM | remaining signal | 103% |
| Cc1cc(C)c(-n2ccn3nc(-c4cccnc4)cc23)cc1NC(=O)c1cc(C#N)cc(S(F)(F)(F)(F)F)c1 | cell-free assay |  | competition with immobilised ligand | 0.1 µM | remaining binding | 99.5% |
| CC(C)(O)[C@H]1CC[C@H](Nc2ccc3ncc(-c4cccc(C(F)(F)F)c4)n3n2)CC1 | enzyme activity | inhibitor |  | 1 µM | remaining activity | 50.4% |
| NS(=O)(=O)c1cc(NC(=O)C2(c3ccccc3Cl)CC2)ccc1Oc1cccc(Cl)c1 | cell-free assay |  | competition with immobilised ligand | 1 µM | remaining binding | 99% |
| Cc1ccc(NC(=O)c2ccc(C)c(C(F)(F)F)c2)cc1C#Cc1nn(C2CCC(O)CC2)c2ncnc(N)c12 (stereo not drawn) | cell-free assay |  |  | 10 µM | remaining signal | -1% |
| CNC(=O)c1cc2c(Oc3ccc(NC(=O)C4(C(=O)Nc5ccc(F)cc5)CC4)cc3)ccnc2cc1OC | enzyme activity | inhibitor | radiometric | 1 µM | inhibition | 98% |
| CS(=O)(=O)N1CCCC(NC(=O)[C@H](CCC2CCCCC2)NC(=O)c2ccc(CNc3ncnc4c3nnn4-c3ccccc3)cc2)C1 (stereo partly drawn) | cell-free assay |  | competition with immobilised ligand | 0.1 µM | remaining binding | 76% |
| FC(F)(F)Oc1cccc(-c2cnc3ccc(-c4ccncc4)nn23)c1 | enzyme activity | inhibitor | radiometric | 5 µM | activity vs control | 70% |
| Cc1cnc(NC2CCOCC2)nc1-n1cnc(C(=O)NC(CN)c2cc(F)cc(Cl)c2)c1 (stereo not drawn) | enzyme activity | inhibitor | radiometric | 1 µM | remaining activity | 127% |
| CCN(CC)CCNC(=O)c1c(C)[nH]c(/C=C2\C(=O)Nc3ccc(F)cc32)c1C | enzyme activity | inhibitor |  | 10 µM | inhibition | 74% |
| CCC(=O)N[C@H]1CC[C@@H](C(=O)N(C)c2ccc(-c3nc4ccccc4o3)cc2)C1 | cell-free assay |  | competition with immobilised ligand | 1 µM | remaining binding | 100% |
| Cc1ccc(Nc2nccc(N(C)c3ccc4c(C)n(C)nc4c3)n2)cc1S(N)(=O)=O | enzyme activity | inhibitor |  | 10 µM | inhibition | 88% |
| COc1cc2nccc(Oc3ccc(NC(=O)c4c5n(n(-c6ccc(F)cc6)c4=O)CCCC5)cc3)c2cc1OC | enzyme activity | inhibitor |  | 0.1 µM | inhibition | 37% |
| CNC(=O)Nc1ccc2c(c1)[C@@]1(CC2)OC(=O)N(CC(=O)N(Cc2ccc(F)cc2)[C@@H](C)C(F)(F)F)C1=O | cell-free assay |  | competition with immobilised ligand | 1 µM | remaining binding | 90% |
| O=C1Nc2ccc(Cl)cc2C1=Cc1cc(Cl)c(O)c(Cl)c1 | cell-free assay |  |  | 0.5 µM | remaining signal | 73.8% |
| CC(=O)N1CCC(c2ccc(C(=O)NC3=NCCN3)cc2C(F)(F)F)CC1 | cell-free assay |  | competition with immobilised ligand | 1 µM | remaining binding | 88% |
| COc1cc(Nc2cnc(C#N)c(O[C@H](C)CN(C)C)n2)ncc1-c1cnn(C)c1 | enzyme activity | inhibitor | radiometric | 1 µM | remaining activity | 98% |
| CC(C)(C)c1nc(-c2cccc(NS(=O)(=O)c3c(F)cccc3F)c2F)c(-c2ccnc(N)n2)s1 | enzyme activity | inhibitor | radiometric | 1 µM | remaining activity | 26% |
| CCCOc1ccc(OC)c(F)c1C(=O)c1ccc(C(=O)N[C@@H]2CNC[C@H]2NC(=O)c2ccc3[nH]ncc3c2)cc1 | enzyme activity | inhibitor |  | 10 µM | remaining activity | 97% |
| C=CC(=O)Nc1cc(Nc2nccc(Nc3cc(Cl)c(F)cc3C(C)(C)O)n2)c(OC)cc1N1CC[C@@H](N(C)C)C1 | enzyme activity | inhibitor |  | 1 µM | inhibition | 63% |
| O=C1CCc2cc(Nc3cc(OC4CCOCC4)c([N+](=O)[O-])cc3Cl)ccc2N1 | cell-free assay |  | competition with immobilised ligand | 1 µM | remaining binding | 100% |
| COc1cc2ncnc(Nc3ccc(Oc4ccccc4)cc3C)c2cc1OC | enzyme activity | inhibitor |  | 1 µM | inhibition | 95% |
| CN(C)C1CCN(CC#Cc2nn(C3CCCC3)c3nc(NCc4ccccc4)ncc23)C1 (stereo not drawn) | enzyme activity | inhibitor | FRET | 1 µM | inhibition | 1% |
| CNC(=O)c1cc(Oc2ccc(NC(=O)Nc3ccc(Cl)c(C(F)(F)F)c3)cc2)ccn1 | enzyme activity | inhibitor |  | 0.3 µM | inhibition | -3% |
